Experimental data pooled from the literature.
Protocols differ between the studies behind these lines.
Target: Wee1-like protein kinase (WEE1, Homo sapiens, UniProt P30291)

| Structure (SMILES) | test | setting | remaining binding [%] |
| --- | --- | --- | --- |
| N[C@@H]1CCN(c2nccc(-c3cnn4ncccc34)n2)C1 | binding | 1 µM | 100 |
| COc1cnc(Nc2cccc(S(N)(=O)=O)c2)nc1N1CCN(c2ccccc2)C(=O)C1 | binding, competition with immobilised ligand | 1 µM | 98 |
| CCN1CCN(Cc2ccc(C(=O)Nc3ccc(C)c(Oc4ccc5c(c4)CC(=O)N5)c3)cc2C(F)(F)F)CC1 | binding, competition with immobilised ligand | 1 µM | 100 |
| F[C@@H]1CCN(c2nccc(-c3cnn4ncccc34)n2)C1 | binding | 1 µM | 100 |
| O=C(c1ccc(Nc2nccc(-c3cc4ccccc4s3)n2)cc1)N1CCC(N2CCCC2)CC1 | binding, competition with immobilised ligand | 1 µM | 83 |
| CO[C@@H](C)c1c(Nc2ccc([C@@H](N(C)C(=O)C3CCS(=O)(=O)CC3)C(F)(F)F)cc2)cnc2cc(Cl)nn12 | cell-free assay, competition with immobilised ligand | 1 µM | 92 |
| COc1ncc2cc3ccccc3nc2c1C#N | cell-free assay, competition with immobilised ligand | 5 µM | 98 |
| O=C(NCCCN1CCOCC1)c1ccc(Nc2ncc(Cl)c(-c3ccc(Cl)s3)n2)cc1 | binding, competition with immobilised ligand | 1 µM | 15 |
| c1cncc(-c2cccc(Nc3nccc(NC4CCCCC4)n3)c2)c1 | binding, competition with immobilised ligand | 10 µM | 90 |
| CCC(=O)N[C@H]1CC[C@@H](C(=O)N(C)c2ccc(-c3nc4ccccc4o3)cc2)C1 | cell-free assay, competition with immobilised ligand | 1 µM | 100 |
| O=C(NCCCN1CCOCC1)c1ccc(Nc2nccc(-c3cc4ccccc4s3)n2)cc1 | binding, competition with immobilised ligand | 1 µM | 67 |
| C[C@H]1CCN(c2nccc(-c3cnn4ncccc34)n2)C1 | binding | 1 µM | 100 |
| O=C(NCC1CCOCC1)c1n[nH]cc1NC(=O)c1c(F)cccc1F | binding, competition with immobilised ligand | 1 µM | 97 |
| CN(CCCC(F)(F)F)c1nccc(-c2cnn3ncccc23)n1 | binding | 1 µM | 100 |
| CC(C)CC(=O)N1CCc2nc(-c3ccc(Br)cc3)nc(N(C)Cc3ccccc3)c2C1 | cell-free assay, competition with immobilised ligand | 0.1 µM | 100 |
| CN(C)c1nccc(-c2cnc3ncccn23)n1 | binding | 1 µM | 100 |
| CN1CCN(c2cnc3c(C4CCN(C(=O)c5ccc(OC(F)(F)F)cc5N)CC4)ncnc3c2)CC1 | cell-free assay, competition with immobilised ligand | 1 µM | 96 |
| Cc1cnn2ncc(-c3ccnc(N(C)C)n3)c2c1 | binding | 1 µM | 100 |
| Cn1nc(C(=O)NCc2ccc(C(=O)O)cc2)cc1-c1ccc2[nH]ccc2c1 | cell-free assay, competition with immobilised ligand | 0.1 µM | 100 |
| COc1cnc(Nc2cccc(S(N)(=O)=O)c2)nc1N1CCN(c2ccccc2)CC1 | binding, competition with immobilised ligand | 1 µM | 100 |
| Cc1c[nH]c2nccc(Oc3c(F)cc(Nc4cc(Cl)nc(N)n4)cc3F)c12 | cell-free assay, competition with immobilised ligand | 0.1 µM | 100 |
| CC1CCCN1c1nccc(-c2cnn3ncccc23)n1 (stereo not shown) | binding | 1 µM | 100 |
